Screening data deposited in PubChem by several laboratories.
Compounds with a hit are over-represented: about 0.57% of the library has one in this group of screens.
VLA-4 inh = inhibition in a human VLA-4 binding assay; VLA-4 expressing cells, ligand binding flow cytometry; inhibition, % (about 7 µM as worked out from the volumes in the protocol); 330,000 tested, 0.2% active; AID 2557; in the data active = inhibition above about 50%
Arr AP2 block = blocks beta-arrestin peptide binding to AP2 adaptin; FITC-arrestin peptide / GST-AP2 beads, flow cytometry; AP2 beta2 appendage carries R879A mutation; inhibition, % at 10 µM; 340,000 tested, 0.31% active;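 active = inhibition above a set limit, near 3 SD of compounds lacking own fluorescence, cut at about 54% in these data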;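 note: plate controls were DMSO wells for no effect and 5 µM unlabelled arrestin peptide for full effect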
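System: GST-AP2 R879A glutathione beads. Medium: PBS with 0.05% Tween 20 and 0.1% BSA. Also added: FITC-arrestin peptide, 50 nM. Incubation: 12 min plus 1 h, RT. Measured by: high-throughput flow cytometry of beads, ex 488, em 535 nm. Evaluation: percent drop in bead-associated FITC signal.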
GASC-1 inh = human JMJD2C demethylase inhibition; Q9H3R0; GST-JMJD2C(1-420) H3K9me3 demethylation, DELFIA europium; inhibition, % at 2.35 µM; 330,000 tested, 0.069% active;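 active = more than half of a compound's replicate wells show inhibition beyond 50%, single wells judged on their own value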;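 note: signal counts dimethyl H3K9 product captured on neutravidin plate; 0% = median of DMSO wells and 100% = 0.3 times that DMSO median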
pCIP destab = compounds decreasing mouse p/CIP protein stability. 290,000 tested, 0.01% active. Q05BA5. F442A p/CIP-EGFP cells, EGFP fluorescence, 16 h. decrease of EGFP signal, % at 10 µM;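 active = EGFP signal decrease of at least 30% at 10 µM or well 3 SD below plate mean, unless failing retest; inactive = the rest, including hits failing retest or dose response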
Arr-AP2 CP1 = blocks beta-arrestin peptide binding to human AP2. inhibition, % at 10 µM. 1,300 tested, 2% active. shares compounds with Arr AP2 block. GST-AP2 beads, FITC arrestin peptide binding, flow cytometry; GST-fused beta2-adaptin appendage, R879A mutant. AID 504908;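 active = inhibition above a set limit, roughly 3 SD of non-fluorescent compound noise, cut at about 38% in these data; inactive = inhibition at or below that limit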;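 note: loss of bead fluorescence from 50 nM FITC arrestin peptide bound to appendage; 0% = negative control wells and 100% = excess unlabelled arrestin peptide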
GST GSH counter = disrupts GST binding to glutathione beads, arrestin-AP2 artifact; shares compounds with Arr AP2 block; GST-fluorescein binding to GSH beads, fluorescence, counter-screen; inhibition, % at 10 µM; 1,300 tested, 2% active; AID 588338;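 active = inhibition above 50%, about 3 SD of the inhibition seen with non-fluorescent compounds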;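 note: fluorescein maleimide labelled GST captured on 4 micron glutathione beads; higher means more loss of bead fluorescence from quenching or blocked binding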
* hit, by the source's call; ? = inconclusive; · = no result given.

SMILES | VLA-4 inh | Arr AP2 block | GASC-1 inh | pCIP destab | Arr-AP2 CP1 | GST GSH counter
Cc1ccc(C)c(C(C)NC(=S)NC2CCCCC2)c1 (stereo not drawn) | 1 | -6 | 0 | -16 | · | ·
COc1ccccc1CN1CC(C(=O)NCc2c(F)ccc(C)c2F)CCC1=O (stereo not drawn) | -117 | 9 | -15 | 0 | -1 | -4
COc1ccc(NC(=O)c2cc3c(Cl)nc4ccccc4c3s2)cc1OC | 9 | -1 | 0 | 7 | · | ·
O=C(CCn1c(=S)[nH]c2ccccc2c1=O)Nc1ccc(F)cc1 | 1 | 74* | 1 | -1 | 14 | 84*
CCOC(=O)C1(C)NC(c2ccccc2F)C2C(=O)N(c3cccc(C(C)=O)c3)C(=O)C21 (stereo not drawn) | 10 | 39 | -10 | -11 | · | ·
CC1CCCN(C(=O)COC(=O)C2CCN(S(=O)(=O)c3ccc(Cl)c(C(F)(F)F)c3)CC2)C1 (stereo not drawn) | 2 | -1 | 2 | · | · | ·
Cc1ccc(NS(=O)(=O)c2ccc3c(c2)OCCCO3)cc1S(=O)(=O)N1CCOCC1 | 7 | 58* | 7 | · | 1 | -1
O=C(CN1C(=O)COc2ccc(Cl)cc21)N1CCCCC1 | 21 | 55* | -2 | -6 | 2 | -6
CCOC(=O)N/N=C\C=C\c1ccco1 | 1 | 1 | 1 | 4 | · | ·
COc1cc(NS(=O)(=O)c2ccc(NC(=S)NC(=O)c3ccco3)cc2)nc(OC)n1 | 11 | -18 | -22 | -2 | · | ·
CCn1c(=O)n(CC(=O)Nc2cc(OC)ccc2OC)c(=O)c2ccccc21 | -7 | 26 | -2 | 3 | -5 | 15
C=CCN1C(=O)c2ccc(C(=O)N3CCN(S(=O)(=O)c4cccc(F)c4)CC3)cc2C1=O | 5 | 66* | -2 | · | 5 | -10
COc1cccc(CN2CC(C(=O)NCCCc3ccncc3)CCC2=O)c1 (stereo not drawn) | 8 | -9 | 3 | 2 | · | ·
NC(=O)SCC(=O)Nc1cccc(Cl)c1 | -25 | 82* | 8 | -9 | 19 | 10
CCOC(=O)C1=C(COC(=O)CCOc2cc(C)ccc2C)NC(=O)NC1C (stereo not drawn) | 0 | -6 | 17 | · | -3 | -9
CC(NC(=O)C12CC3CC(CC(C3)C1)C2)C(=O)NN=Cc1ccc([N+](=O)[O-])o1 (stereo not drawn) | 4 | -9 | 8 | · | · | ·
O=C(COc1ccccc1C(=O)O)Nc1cccc2ccccc12 | 6 | 1 | 4 | · | · | ·
C/C(=C\c1cccs1)C(=O)c1c(C)cc(C)[nH]c1=O | 2 | 5 | 8 | 0 | · | ·
O=C(CSCc1c(Cl)cccc1Cl)NCc1ccco1 | -1 | 0 | 2 | -3 | · | ·
O=C(/C=C/c1ccccc1[N+](=O)[O-])NCCCN1CCCC1=O | 17 | 57* | 20 | -20 | 0 | -7
COc1cc(OC)cc(C(=O)NCC(=O)OCc2nc3ccccc3s2)c1 | -14 | 55* | 41 | 5 | 1 | 5
COc1ccccc1NCCC(=O)OCC(=O)NCc1ccco1 | 0 | 75* | 2 | -6 | -9 | -4
Cc1no[n+]([O-])c1COc1cccc(/C=C2\N=C(c3ccccc3)OC2=O)c1 | 10 | 68* | -15 | -12 | 4 | -7
CCCNC(=O)[C@@H]1CCCN1C(=O)C1CCN(S(=O)(=O)c2ccc(C)cc2)CC1 | 8 | 54* | 7 | -3 | 5 | -2
CC1=NN(c2ccccc2)C(=O)C1/C=C1/NC(=S)NC1=O (stereo not drawn) | 2 | 11 | -15 | -6 | · | ·
SMILES | VLA-4 inh | Arr AP2 block | GASC-1 inh | pCIP destab | Arr-AP2 CP1 | GST GSH counter
O=C(CSc1nc2[nH]ncc2c(=O)[nH]1)Nc1nccs1 | 8 | · | 60 | 3 | · | ·
CCOC(=O)c1ccc(N=c2sc(C(=O)OC)cc(=O)n2C2CC2)cc1 | -11 | 106* | -2 | · | 1 | 89*
CSc1ccccc1NC(=O)C1=COCCO1 | 7 | -14 | 15 | -8 | · | ·
COc1ccc(CN2C(=O)c3ccccc3C2OC)cc1 (stereo not drawn) | 4 | -4 | 5 | -8 | · | ·
COc1cc2c(cc1NC(=O)CSc1ccccn1)oc1ccccc12 | 14 | 18 | 8 | 7 | · | ·
Cc1ccc(NC(=O)c2ccc(CSc3nnc(-c4ccncc4)n3C)cc2)cc1 | -8 | 85* | 4 | -12 | 3 | 8
Cc1ccc(C(=O)N/C(=C\c2ccco2)C(=O)NCCCN2CCOCC2)cc1C | 3 | 21 | -18 | -12 | · | ·
COC(=O)CCC(=O)NNC(=O)c1cccc(Br)c1 | 15 | 11 | 9 | 4 | · | ·
CC(=O)NC(CC(=O)Nc1cc(Cl)ccc1-n1cncn1)c1ccccc1 (stereo not drawn) | -8 | 2 | 14 | · | · | ·
CCOC(=O)C1=C(COC(=O)COc2ccccc2C=O)NC(=O)NC1C (stereo not drawn) | -3 | 10 | -5 | · | · | ·
O=C(/C=C/c1ccc(F)cc1)Nc1ccc(S(=O)(=O)N2CCOCC2)cc1 | 7 | 54* | 1 | 8 | -6 | 10
COc1ccccc1CCNC(=O)C1CCC(=O)N(Cc2ccccc2OC)C1 (stereo not drawn) | -5 | 66* | -8 | 10 | 9 | -3
CC(C)C(=O)OCC(=O)Nc1ccc(N=Nc2ccccc2)cc1 | 31 | 56* | -7 | 10 | -4 | -4
Oc1ccc(/C=N/Nc2nc(N3CCCC3)nc(N3CCCC3)n2)cc1O | 0 | 58* | ? | -10 | -2 | 4
CCOC(=O)C1=C(COC(=O)Cc2ccccc2F)NC(=O)NC1C (stereo not drawn) | 1 | 16 | 5 | · | -5 | -10
O=C(CCc1ccccc1Cl)Nc1cc2c(cc1C(=O)O)OCCCO2 | -6 | 12 | -3 | · | · | ·
Cc1cc(C(=O)NCc2ccccc2)no1 | -11 | -10 | -2 | 0 | · | ·
CCC(CC)c1nnc(NC(=O)c2cc([N+](=O)[O-])ccc2N2CCCCC2)s1 | 13 | 21 | 11 | -6 | · | ·
O=C(COC(=O)c1cccc(Cl)c1Cl)NC1CCCC1 | 6 | 29 | -14 | 0 | · | ·
O=c1c2c(nc3cc(-c4ccccc4)[nH]n13)CCC2 | 18 | 21 | 1 | -3 | · | ·
O=C(OCC(=O)N(Cc1ccccc1)Cc1ccccc1)c1cccc(O)c1 | -2 | 1 | 0 | · | · | ·
CC(=O)c1ccc(NC(=O)C2C3C=CC(C3=C(c3ccccc3)c3ccccc3)C2C(=O)O)cc1 (stereo not drawn) | 0 | 56* | -10 | 10 | -3 | -5
CCOC(=O)C1=C(COC(=O)CCOc2ccccc2)NC(=O)NC1C (stereo not drawn) | 8 | -8 | 2 | · | -10 | -11
O=C(NC1CCCCC1)N1CCN(CCc2ccccc2)CC1 | 3 | 54* | 2 | 1 | -2 | -2
